According to ChEMBL document CHEMBL1914438, “Synthesis and biological activity of novel N-cycloalkyl-(cycloalkylaryl)-2-[(3-R-2-oxo-2H-[1,2,4]triazino[2,3-c]quinazoline-6-yl)thio]acetamides” (2011):
Activity calls are given as the source filed them. The rule behind the calls is not given here.

What was measured:
Escherichia coli = experiment: Antibacterial activity against Escherichia coli at 1 to 5 mg/mL after 24 hrs by stiff-plate agar-diffusion method; type: functional, organism-based
Outline: (§1)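 Agar diffusion (stiff plate) with test substances at 5 mg/mL in grooves, allowed to diffuse into nutrient agar; inoculum 10^9 c.f.u./mL; bacteria incubated 24 h at 35 °C. Read-out: inhibition zone diameter (not sensitive 11–15 mm, sensitive 16–25 mm, highly sensitive >25 mm). Vancomycin and oxacillin as standards; three repeats.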

Yamadazyma tenuis = experiment: Antifungal activity against Candida tenuis at 1 to 5 mg/mL after 48 to 72 hrs by stiff-plate agar-diffusion method; type: functional, organism-based
Outline: (§2)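 Fungal plates run by stiff-plate agar diffusion, substances applied to grooves at 5 mg/mL; 10^9 c.f.u./mL cells; incubation 48–72 h at 28–30 °C. Inhibition zone diameter scored (11–15 mm not sensitive, 16–25 mm sensitive, >25 mm highly sensitive). Nystatin standard; experiments done three times.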

[1] = system: Photobacterium leiognathi; experiment: Antibacterial activity against Photobacterium leiognathi Sh1 assessed as inhibition of bacterial luminescence at 0.25 mg/mL after 10 mins by bioluminometry-based chronic action test; type: functional; parameters: scale not given: the % may be the effect or the level left
Outline: (§3)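 Chronic (growth plus luminescence) test with P. leiognathi Sh1 at 10^5 cells/mL in chloride solution, compounds added in DMSO. After 10 min at 25 °C, growth medium added at 1:50 and the mix incubated 16–18 h at 30 °C. Luminescence then measured by bioluminometer as % of untreated control. Tetracycline reference.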

[2] = system: Photobacterium leiognathi; experiment: Antibacterial activity against Photobacterium leiognathi Sh1 assessed as inhibition of bacterial luminescence at 0.1 mg/mL after 10 mins by bioluminometry-based chronic action test; type: functional; parameters: scale not given: the % may be the effect or the level left; outline: as §3
Aspergillus niger = experiment: Antifungal activity against Aspergillus niger at 1 to 5 mg/mL after 48 to 72 hrs by stiff-plate agar-diffusion method; type: functional, organism-based; outline: as §2
Staphylococcus aureus = experiment: Antibacterial activity against Staphylococcus aureus at 1 to 5 mg/mL after 24 hrs by stiff-plate agar-diffusion method; type: functional, organism-based; outline: as §1
[3] = system: Photobacterium leiognathi; experiment: Antibacterial activity against Photobacterium leiognathi Sh1 assessed as inhibition of bacterial luminescence at 0.1 mg/mL after 10 mins by bioluminometry-based acute action test; type: functional; parameters: scale not given: the % may be the effect or the level left
Outline: (§4)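 Marine P. leiognathi Sh1 (Azov Sea shrimp isolate) diluted in chloride solution to 10^5 cells/mL; compounds suspended in DMSO mixed with 1 mL bacterial suspension. Acute test: 10 min at 25 °C, then bioluminescence measured by bioluminometer as % of compound-free control. Tetracycline reference.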

[4] = system: Photobacterium leiognathi; experiment: Antibacterial activity against Photobacterium leiognathi Sh1 assessed as inhibition of bacterial luminescence at 0.25 mg/mL after 10 mins by bioluminometry-based acute action test; type: functional; parameters: scale not given: the % may be the effect or the level left; outline: as §4
[5] = system: Photobacterium leiognathi; experiment: Antibacterial activity against Photobacterium leiognathi Sh1 assessed as inhibition of bacterial luminescence at 0.025 mg/mL after 10 mins by bioluminometry-based chronic action test; type: functional; parameters: scale not given: the % may be the effect or the level left; outline: as §3
Mycobacterium = experiment: Antibacterial activity against Mycobacterium luteum at 1 to 5 mg/mL after 24 hrs by stiff-plate agar-diffusion method; type: functional, organism-based; outline: as §1
[6] = system: Photobacterium leiognathi; experiment: Antibacterial activity against Photobacterium leiognathi Sh1 assessed as inhibition of bacterial luminescence at 0.025 mg/mL after 10 mins by bioluminometry-based acute action test; type: functional; parameters: scale not given: the % may be the effect or the level left; outline: as §4
[7] = system: Photobacterium leiognathi; experiment: Antibacterial activity against Photobacterium leiognathi Sh1 at 0.1 to 0.25 ug/mL; type: functional, organism-based
CCRF-CEM = experiment: Cytotoxicity against human CCRF-CEM cells assessed as cell growth at 10^-5 M after 48 hrs by SRB assay; type: functional; settings: read-out: Activity
Outline: (§5)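 NCI 60-cell-line one-dose primary screen: cells inoculated and preincubated 24–48 h, then test agent added at a single 10^-5 M concentration for a further 48 h. Endpoint is sulforhodamine B protein staining read spectrophotometrically. Reported as percent growth relative to untreated control cells.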

SNB-75 = experiment: Cytotoxicity against human SNB75 cells assessed as cell growth at 10^-5 M after 48 hrs by SRB assay; type: functional; settings: SNB-75, 48 h, read-out: Activity
Outline: (§6)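 NCI human tumor cell line panel from nine cancer types. Each line was inoculated and preincubated 24–48 h, then exposed to a single concentration (10^-5 M) for 48 h. Growth was read by sulforhodamine B protein staining, measured spectrophotometrically. Value reported as percent growth of treated cells relative to untreated controls.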

UO-31 = experiment: Cytotoxicity against human UO31 cells assessed as cell growth at 10^-5 M after 48 hrs by SRB assay; type: functional; settings: UO-31, 48 h, read-out: Activity; outline: as §6
CAKI-1 = experiment: Cytotoxicity against human Caki1 cells assessed as cell growth at 10^-5 M after 48 hrs by SRB assay; type: functional; settings: CAKI-1, 48 h, read-out: Activity; outline: as §5
PC-3 = experiment: Cytotoxicity against human PC3 cells assessed as cell growth at 10^-5 M after 48 hrs by SRB assay; type: functional; settings: PC-3, 48 h, read-out: Activity; outline: as §6
[8] = in the assay text read “after 16 to 18 hrs” for “after 10 mins”

SMILES	Activity (Escherichia coli)	Activity (Yamadazyma tenuis)	Activity [1] [%]	Activity [2] [%]	Activity (Aspergillus niger)	Activity (Staphylococcus aureus)	Activity [3] [%]	Activity [4] [%]	Activity [5] [%]	Activity (Mycobacterium)	Activity [6] [%]	Activity [1, 8] [%]	Activity [2, 8] [%]	Activity [5, 8] [%]	Activity [7]	growth at 10 µM (CCRF-CEM) [%]	growth at 10 µM (SNB-75) [%]	growth at 10 µM (UO-31) [%]	growth at 10 µM (CAKI-1) [%]	growth at 10 µM (PC-3) [%]
Cc1nn2c(SCC(=O)NC34CC5CC(CC(C5)C3)C4)nc3ccccc3c2nc1=O	inactive	inactive	0	1.88	inactive	inactive	0	0	25	inactive	36									
CCC1C2CCC(C2)C1NC(=O)CSc1nc2ccccc2c2nc(=O)c(C)nn12 (stereo not drawn)	inactive	inactive			inactive	inactive	104.17	62.5		inactive	91.67	86.11	93.06	90.28						
O=C(CSc1nc2ccccc2c2nc(=O)c(-c3ccccc3)nn12)Nc1ccc(C23CC4CC(CC(C4)C2)C3)cc1	inactive	inactive	66.25	111.25	inactive	inactive	80.88	54.41	118.75	inactive	102.94									
O=C(CSc1nc2ccccc2c2nc(=O)c(-c3ccccc3)nn12)NC12CC3CC(CC(C3)C1)C2	inactive	inactive	78.57	85.71	inactive	inactive	80.43	56.52	97.14	inactive	86.96									
Cc1n[nH]c(-c2ccccc2N)nc1=O															Active					
Cc1ccc(-c2nn3c(SCC(=O)Nc4ccc(C56CC7CC(CC(C7)C5)C6)cc4)nc4ccccc4c3nc2=O)cc1	inactive	inactive	16	140	inactive	inactive	96.15	50	170	inactive	84.62									
CN(C)[C@@H]1C(O)=C(C(N)=O)C(=O)[C@@]2(O)C(O)=C3C(=O)c4c(O)cccc4[C@@](C)(O)[C@H]3C[C@@H]12 [TETRACYCLINE]							9.1	0			80.7	0	0	0						
Cc1nn2c(SCC(=O)O)nc3ccccc3c2nc1=O	inactive	inactive			inactive	inactive	0	0		inactive	66.7	0	61.5	36.4		93.3	83.5	87.1	96	84.5
